Source: ChEMBL document CHEMBL1131110, “Deoxyadenosine bisphosphate derivatives as potent antagonists at P2Y1 receptors” (J Med Chem, 1998)
pEC50, pIC50: −log10 of the molar value. The source made the active and inactive calls. No cut-off for these calls is given here.

Columns and labels:
[1] = target: P2Y purinoceptor 1 (Meleagris gallopavo) (UniProt P49652); test: Agonist activity at P2Y1 receptor measured as capacity to stimulate phospholipase C in turkey erythrocyte membranes; NE=No effect; format: functional, cell membranes
P2Y purinoceptor 1 (Meleagris gallopavo), sequence (P49652 whole entry): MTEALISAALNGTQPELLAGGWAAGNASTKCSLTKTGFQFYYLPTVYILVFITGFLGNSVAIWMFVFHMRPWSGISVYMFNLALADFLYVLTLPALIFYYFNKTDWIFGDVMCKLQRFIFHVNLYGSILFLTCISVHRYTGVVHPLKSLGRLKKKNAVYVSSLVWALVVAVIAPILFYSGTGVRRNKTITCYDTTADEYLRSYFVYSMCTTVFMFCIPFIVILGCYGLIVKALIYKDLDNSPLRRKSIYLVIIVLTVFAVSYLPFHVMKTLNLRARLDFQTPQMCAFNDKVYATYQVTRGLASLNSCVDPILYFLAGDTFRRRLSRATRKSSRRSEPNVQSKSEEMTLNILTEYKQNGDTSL
Procedure, shortened: (§1)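 Turkey erythrocytes labelled with 2-[3H]myo-inositol in inositol-free DMEM for 18–24 h at 37 °C, 5% CO2. Ghosts made by hypotonic lysis. Labelled ghosts (~175 μg protein) incubated 5 min at 30 °C with 1 μM GTPγS and test nucleotide at pH 7.0 (HEPES, KCl, CaCl2, MgSO4, EGTA). Total [3H]inositol phosphates measured by anion-exchange chromatography. EC50 from four-parameter logistic fit. Efficacy is relative to a maximal 2-MeSATP response in the same experiment.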

[2] = target: P2Y purinoceptor 1 (Meleagris gallopavo) (UniProt P49652); test: Antagonist activity at P2Y1 receptor measured as capacity to inhibit phospholipase C stimulation elicited by 10 nM 2-MeSATP; Small inhibition at 30-100 uM; format: functional; settings: filed as antagonist
Procedure, shortened: (§2)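 The PLC assay uses [3H]inositol-labelled turkey erythrocyte ghosts (~175 μg protein) in HEPES buffer, pH 7.0, with 1 μM GTPγS. Ghosts are incubated 5 min at 30 °C with 10 nM 2-MeSATP plus graded analogue concentrations. [3H]inositol phosphates are separated by anion exchange. IC50 is the concentration inhibiting 50% of the 2-MeSATP response. Maximal inhibition is 100 minus residual stimulation at the top concentration. Each curve was run at least 3 times in duplicate or triplicate.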

[3] = target: P2Y purinoceptor 1 (Meleagris gallopavo) (UniProt P49652); test: Antagonist activity at P2Y1 receptor measured as capacity to inhibit phospholipase C stimulation elicited by 10 nM 2-MeSATP; NE=No effect; format: functional; procedure, shortened: as §2
[4] = target: P2Y purinoceptor 1 (Meleagris gallopavo) (UniProt P49652); test: Antagonist activity at P2Y1 receptor measured as capacity to inhibit phospholipase C stimulation elicited by 10 nM 2-MeSATP; No effect or small inhibition; format: functional; procedure, shortened: as §2
[5] = target: P2Y purinoceptor 1 (Meleagris gallopavo) (UniProt P49652); test: Agonist activity at P2Y1 receptor measured as capacity to stimulate phospholipase C in turkey erythrocyte membranes; No effect or small inhibition; format: functional, cell membranes; procedure, shortened: as §1
[6] = target: P2Y purinoceptor 1 (Meleagris gallopavo) (UniProt P49652); test: Antagonist activity at P2Y1 receptor measured as capacity to inhibit phospholipase C stimulation elicited by 10 nM 2-MeSATP; format: functional; procedure, shortened: as §2
P2Y purinoceptor 1 [7] = target: T1, P2Y purinoceptor 1 (Meleagris gallopavo, UniProt P49652); test: Antagonist activity at P2Y1 receptor measured as capacity to inhibit 50% of phospholipase C stimulation elicited by 10 nM 2-MeSATP; format: functional
T1 sequence (P49652 whole entry): as above
Procedure, shortened: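 Ghosts are incubated 5 min at 30 °C with 10 nM 2-MeSATP plus graded analogue concentrations. [3H]inositol phosphates are separated by anion exchange. Maximal inhibition is 100 minus residual stimulation at the top concentration. Each curve was run at least 3 times in duplicate or triplicate.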

P2Y purinoceptor 1 [8] = target: T1, P2Y purinoceptor 1; test: Agonist activity at P2Y1 receptor measured as capacity to stimulate 50% phospholipase C in turkey erythrocyte membranes; format: functional, cell membranes; procedure, shortened: as §1
[9] = target: P2Y purinoceptor 1 (Meleagris gallopavo) (UniProt P49652); test: Agonist activity at P2Y1 receptor measured as capacity to stimulate phospholipase C in turkey erythrocyte membranes; format: functional, cell membranes; procedure, shortened: as §1

SMILES | Max increase [1] | Max inhibition [6] | pIC50 (P2Y purinoceptor 1 [7]) | pEC50 (P2Y purinoceptor 1 [8]) | Max increase [9] | further results
CCCNc1ncnc2c1ncn2[C@H]1C[C@H](OP(=O)(O)O)[C@@H](COP(=O)(O)O)O1 | inactive | – | – | – | – | Max inhibition [2]: Partial antagonist
O=P(O)(O)OC[C@H]1O[C@@H](n2cnc3c2ncn2ccnc32)C[C@@H]1OP(=O)(O)O | inactive | – | – | – | – | Max inhibition [3]: inactive
O=P(O)(O)OC[C@H]1O[C@@H](n2cnc3c(Cl)ncnc32)C[C@@H]1OP(=O)(O)O | – | – | – | – | – | Max inhibition [4]: inactive; Max increase [5]: inactive
Nc1ncnc2c1nc(Br)n2[C@H]1C[C@H](OP(=O)(O)O)[C@@H](COP(=O)(O)O)O1 | inactive | 100% | 4.44 | – | – | –
CC(C)(COP(=O)(O)OP(=O)(O)OC[C@H]1O[C@@H](n2cnc3c(N)ncnc32)[C@H](OP(=O)(O)O)[C@@H]1O)C(O)C(=O)NCCC(=O)NCCS (stereo not given in full) | – | 72% | 4.14 | < 4.00 | 43% | –
NCCCCCCNc1ncnc2c1ncn2[C@@H]1O[C@H](COP(=O)(O)O)[C@@H](O)[C@H]1OP(=O)(O)O | inactive | – | – | – | – | Max inhibition [3]: inactive
Nc1ncnc2c1ncn2[C@@H]1O[C@H](COP(=O)(O)O)[C@H]2O[P@](=O)(O)O[C@H]21 | – | – | 4.90 | 4.39 | – | –
CO[C@@H]1[C@H](OP(=O)(O)O)[C@@H](COP(=O)(O)O)O[C@H]1n1cnc2c(N)ncnc21 | – | 65% | 4.91 | 4.89 | 35% | –
Nc1ncnc2c1ncn2[C@@H]1O[C@H](COP(=O)(O)O)[C@@H](O)[C@H]1OP(=O)(O)O | – | 75% | 5.07 | 5.86 | 25% | –
Nc1ncnc2c1ncn2[C@@H]1O[C@H](COP(=O)(O)O)[C@@H](OP(=O)(O)O)[C@H]1O | – | 77% | 5.38 | 5.89 | 21% | –
CNc1ncnc2c1ncn2C1OC(COP(=O)(O)O)CC1OP(=O)(O)O (stereo not given) | – | 90% | 6.49 | – | 13% | –
Nc1nc(Cl)nc2c1ncn2[C@H]1C[C@H](OP(=O)(O)O)[C@@H](COP(=O)(O)O)O1 | – | 80% | 5.70 | 6.19 | 19% | –
CN(C)c1ncnc2c1ncn2[C@H]1C[C@H](OP(=O)(O)O)[C@@H](COP(=O)(O)O)O1 | inactive | 70% | 4.33 | – | – | –
Nc1ncnc2c1ncn2[C@H]1C[C@H](OP(=O)(O)O)[C@@H](COP(=O)(O)O)O1 | – | 87% | 5.24 | 5.20 | 12% | –
Nc1ncnc2c1ncn2C1OC(CCl)CC1OP(=O)(O)O (stereo not given) | inactive | – | – | – | – | Max inhibition [3]: inactive
O=c1[nH]cnc2c1ncn2[C@H]1C[C@H](OP(=O)(O)O)[C@@H](COP(=O)(O)O)O1 | inactive | – | – | – | – | Max inhibition [2]: Partial antagonist
CCNc1ncnc2c1ncn2[C@H]1C[C@H](OP(=O)(O)O)[C@@H](COP(=O)(O)O)O1 | inactive | 100% | 5.97 | – | – | –
O=C(Nc1ncnc2c1ncn2[C@H]1C[C@H](OP(=O)(O)O)[C@@H](COP(=O)(O)O)O1)c1ccccc1 | inactive | – | – | – | – | Max inhibition [3]: inactive
Nc1ncnc2c1ncn2C1O[C@H](COP(=O)(O)OP(=O)(O)OC2O[C@H](CO)[C@@H](O)[C@H]2O)[C@@H](O)[C@H]1OP(=O)(O)O (stereo not given in full) | – | 50% | < 4.00 | < 4.00 | 50% | –
CSc1nc(N)c2ncn([C@H]3C[C@H](OP(=O)(O)O)[C@@H](COP(=O)(O)O)O3)c2n1 | – | 77% | 5.68 | 6.26 | 22% | –
Nc1ncnc2c1ncn2C1OC(COP(=O)(O)O)CC1OP(=O)(O)O (stereo not given) | – | 81% | 4.96 | 5.08 | 16% | –
Nc1ncnc2c1ncn2[C@@H]1O[C@H](COP(=O)(O)O)[C@H]2OP(=O)(O)O[C@H]21 | – | 73% | – | – | 43% | –
Nc1ncnc2c1ncn2[C@H]1C[C@H](OP(O)(O)=S)[C@@H](COP(O)(O)=S)O1 | – | 91% | 4.06 | – | 9% | –
CSc1ncnc2c1ncn2[C@H]1C[C@H](OP(=O)(O)O)[C@@H](COP(=O)(O)O)O1 | inactive | 78% | 4.54 | – | – | –
C[n+]1cnc2c(ncn2[C@H]2C[C@H](OP(=O)(O)O)[C@@H](COP(=O)(O)O)O2)c1N | inactive | 100% | 4.26 | – | – | –
